Sampled rows, rich in hits. Any-hit rate of the full collection: about 1.5%.
Cardio protect = myocardial damage modulation in H9c2 cells | H9c2 cardiomyocytes, H2O2 injury protection, ATPLite, 2 h | protection from H2O2 cell death, % at 20 µM | 360,000 tested, 0.63% active;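 active = compounds giving at least 50% protection of heart cells from peroxide-induced death in the single-dose screen, raw or plate-pattern-corrected value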
PKA-R1A act = activators of PKA-R1A complex; P00514+P68181; AID 504707; activation, % at 11.4 µM; PKA-R1A dissociation, Cy5-IP20 fluorescence polarization; scaled: DMSO 0%, 113 µM cGMP 100%; 340,000 tested, 0.083% active;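 active = percent activation above the mean of all tested compounds plus 3 SD, cut at about 19% in these data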;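 also: higher means more PKAc released from R1A so a rise in polarization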
TbMetRS inhib = Trypanosoma brucei MetRS inhibition | purified T. brucei MetRS, ATP depletion, Kinase-Glo luminescence | inhibition, % at 11.9 µM | 360,000 tested, 0.4% active | AID 624268;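 active = inhibition above a per-plate cutoff of the control wells' mean inhibition plus 3 SD, cut at about 5.5% in these data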
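assay system = parasite MetRS enzyme | timing = 15 min preincubation, 2 h reaction, all 25 °C | evaluation = percent inhibition relative to median high and low control wells | medium = HEPES buffer containing pyrophosphatase, BSA, spermine, DTT | compound = single dose, 11.9 µM final nominal, 0.9% final DMSO | detection = Kinase-Glo luminescence, ATP depletion format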
Rin1 Abl inh = inhibitors of human Rin1-Abl protein interaction; P00519+Q13671; TR-FRET Rin1/Abl binding, biochemical; inhibition, % at 7.35 µM; 360,000 tested, 0.4% active; in the data active = inhibition above about 5%, passing the limit was not always enough
Target sequence (P00519 whole entry, looked up): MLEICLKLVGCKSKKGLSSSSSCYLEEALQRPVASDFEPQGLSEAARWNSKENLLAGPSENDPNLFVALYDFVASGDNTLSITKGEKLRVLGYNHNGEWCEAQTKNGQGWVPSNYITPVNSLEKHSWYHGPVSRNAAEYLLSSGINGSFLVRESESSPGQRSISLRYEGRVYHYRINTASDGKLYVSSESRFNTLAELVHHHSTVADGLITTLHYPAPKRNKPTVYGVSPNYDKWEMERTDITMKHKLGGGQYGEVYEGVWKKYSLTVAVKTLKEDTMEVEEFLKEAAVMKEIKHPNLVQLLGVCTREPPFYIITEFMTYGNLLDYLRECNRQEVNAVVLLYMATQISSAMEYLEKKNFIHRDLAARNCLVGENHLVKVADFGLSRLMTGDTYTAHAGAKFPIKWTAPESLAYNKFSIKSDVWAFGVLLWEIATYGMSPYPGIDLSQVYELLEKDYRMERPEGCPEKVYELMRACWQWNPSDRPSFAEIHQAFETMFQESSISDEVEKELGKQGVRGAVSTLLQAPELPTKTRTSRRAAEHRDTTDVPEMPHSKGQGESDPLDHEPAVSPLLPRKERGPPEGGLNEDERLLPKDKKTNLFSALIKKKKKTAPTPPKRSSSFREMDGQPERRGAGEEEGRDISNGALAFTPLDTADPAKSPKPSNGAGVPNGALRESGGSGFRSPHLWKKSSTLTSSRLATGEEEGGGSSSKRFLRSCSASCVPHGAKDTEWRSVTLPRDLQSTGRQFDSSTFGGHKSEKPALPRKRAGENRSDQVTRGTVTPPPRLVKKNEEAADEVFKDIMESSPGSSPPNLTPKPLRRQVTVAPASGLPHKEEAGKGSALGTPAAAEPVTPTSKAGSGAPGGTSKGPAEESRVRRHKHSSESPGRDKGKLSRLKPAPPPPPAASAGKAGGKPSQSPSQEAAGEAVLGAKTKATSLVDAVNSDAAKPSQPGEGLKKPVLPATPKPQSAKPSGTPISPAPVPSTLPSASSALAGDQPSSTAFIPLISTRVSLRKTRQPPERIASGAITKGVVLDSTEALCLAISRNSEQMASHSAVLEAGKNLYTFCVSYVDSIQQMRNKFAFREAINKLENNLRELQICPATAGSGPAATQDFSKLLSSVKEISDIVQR
Target sequence (Q13671 whole entry, looked up): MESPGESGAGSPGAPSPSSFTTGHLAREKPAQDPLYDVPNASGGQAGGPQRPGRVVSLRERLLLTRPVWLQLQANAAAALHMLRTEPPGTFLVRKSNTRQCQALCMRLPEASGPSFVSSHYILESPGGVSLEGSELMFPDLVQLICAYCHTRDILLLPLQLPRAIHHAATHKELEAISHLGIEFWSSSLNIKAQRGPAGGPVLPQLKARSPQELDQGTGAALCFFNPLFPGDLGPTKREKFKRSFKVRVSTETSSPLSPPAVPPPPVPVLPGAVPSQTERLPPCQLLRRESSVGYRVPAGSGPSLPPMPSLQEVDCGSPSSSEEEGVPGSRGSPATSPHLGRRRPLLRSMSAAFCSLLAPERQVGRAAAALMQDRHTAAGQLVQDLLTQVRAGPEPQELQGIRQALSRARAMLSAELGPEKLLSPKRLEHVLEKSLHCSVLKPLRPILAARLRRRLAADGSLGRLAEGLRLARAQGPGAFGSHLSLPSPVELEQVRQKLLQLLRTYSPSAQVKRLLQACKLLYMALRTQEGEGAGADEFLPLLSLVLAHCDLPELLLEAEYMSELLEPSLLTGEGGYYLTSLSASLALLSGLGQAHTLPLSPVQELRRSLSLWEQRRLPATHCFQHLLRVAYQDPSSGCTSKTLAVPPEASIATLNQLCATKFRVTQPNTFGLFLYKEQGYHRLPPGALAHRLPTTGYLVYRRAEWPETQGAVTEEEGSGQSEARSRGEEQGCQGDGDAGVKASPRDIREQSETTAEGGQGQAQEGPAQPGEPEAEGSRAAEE
PKA-R2B activ = PKA-R2B complex activation. PKA-R2B holoenzyme dissociation, Cy5-IP20 fluorescence polarization; R2B truncated from residue 108, S112A mutant; 0% DMSO only, 100% 113 µM cGMP. activation, % at 11.4 µM. P22694+P31323. 340,000 tested, 0.079% active;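 active = activation above a cutoff set at the mean over all compounds plus 3 SD, cut at about 18% in these data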;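 also: higher means more holoenzyme dissociation and a rise in polarization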
Numbers stand for hits; – = inactive; · = not tested or not shown.

SMILES	Cardio protect	PKA-R1A act	TbMetRS inhib	Rin1 Abl inh	PKA-R2B activ
O=C(CSc1nncn1-c1ccccn1)Nc1cccc(Cl)c1	–	–	–	–	–
COc1cccc(-c2cnc3c(NC=O)cc(-c4cc(OC)c(OC)c(OC)c4)cn23)c1	71.3	·	–	–	·
CCOC(=O)c1c(NC(=O)COC(=O)CCNS(=O)(=O)c2ccccc2)sc(C(=O)NC)c1C	–	–	–	–	–
O=C(CN1CCN(C(=O)c2ccc(-c3nc4ccccc4s3)o2)CC1)Nc1ccc(F)cc1	–	–	–	–	–
C/C(=N\NC(=O)c1cccc(N/N=C(\C)c2ccccc2)c1)c1ccccc1	–	–	–	–	–
CC(C(=O)O)n1cc(Cl)cn1 (stereo unspecified)	–	·	–	–	·
COC(=O)c1ccc(Cn2nnc3c(=O)[nH]c(C4CCCN(S(=O)(=O)c5ccccc5)C4)nc32)cc1 (stereo unspecified)	60.9	–	–	–	–
C[C@]12CC[C@@H]3c4cc(O)c(O)cc4CC[C@H]3[C@@H]1CC[C@@H]2O	108	–	–	–	–
CCOc1ccc2oc(C(=O)NCC(c3ccco3)N(C)C)c(C)c2c1 (stereo unspecified)	–	–	–	–	–
CCn1cc(C(=O)NCc2cccc(F)c2)c(=O)c2cc(F)c(N3CCN(C(=O)c4ccco4)CC3)cc21	54.8	–	–	–	–
O=C(c1cc(-c2cccnc2)nc2ccc(Br)cc12)N1CCN(c2ncccn2)CC1	59	–	–	–	–
O=C(NC1CC(=O)N(c2ccccc2)C1)C1CC1 (stereo unspecified)	–	–	–	–	–
CC(=O)Nc1nc(C)c(-c2csc(Nc3cccc(C(C)=O)c3)n2)s1	66	–	–	–	–
O=c1[nH]c2cc(F)ccc2c2ccc(F)cc12	61.5	–	–	–	–
O=C1c2ccccc2NC(c2cn[nH]c2-c2ccc(Cl)cc2)N1O (stereo unspecified)	66.6	–	–	–	–
COc1ccc(C2NCCc3c2[nH]c2ccccc32)cc1CN1CCc2cc(OC)c(OC)cc2C1C (stereo unspecified)	–	–	–	7.3	–
COc1ccc(C2NCCc3c2[nH]c2ccccc32)cc1COc1ccc(F)cc1 (stereo unspecified)	–	–	–	–	–
O=C(N/N=C/c1ccc(O)cc1)Nc1cccc2nsnc12	58.5	–	–	–	–
O=C1c2ccccc2NC(c2cn[nH]c2-c2ccccc2)N1O (stereo unspecified)	50.4	–	–	–	–
O=[N+]([O-])c1cc2oc3c(c2c(C=NCc2ccccc2)c1O)CCCC3	61.0	–	–	–	–
CCCn1c(=O)c(C(=O)Nc2cccc(C)c2)c(O)c2ccccc21	–	–	–	–	–
O=C(CSC1=NNC(c2ccccn2)S1)Nc1cccc(Cl)c1 (stereo unspecified)	60.9	·	–	–	·
Cc1ccc(S(=O)(=O)N2CCOCC2)cc1C(=O)Nc1nc(-c2ccccn2)cs1	54.1	–	–	–	–
Cc1ccc2c(c1)N(Cc1cccc(Cl)c1)C(=O)c1cccnc1O2	–	–	–	–	–
C[C@@H]1CN([C@H](C)CO)C(=O)c2cc(Br)cnc2O[C@H]1CN(C)C(=O)Cc1ccccc1	–	–	–	–	–
SMILES	Cardio protect	PKA-R1A act	TbMetRS inhib	Rin1 Abl inh	PKA-R2B activ
CCOC(=O)C1=CCN(S(=O)(=O)c2ccccc2Cl)C1c1cccc(Br)c1 (stereo unspecified)	–	·	–	–	·
O=C(COC(=O)C1COc2ccccc2O1)NC1CCCCC1 (stereo unspecified)	–	–	–	–	–
COc1ccc(CC(=O)Nc2ccc(S(=O)(=O)N3CCCC3)cc2)cc1OC	–	–	–	–	–
COCc1ccc(CN2CCCC(C(=O)Nc3ccc(-c4cscn4)cc3)C2)o1 (stereo unspecified)	–	–	–	–	–
CCNC(=O)C1(C)CCCN(Cc2cc3ccccc3o2)C1 (stereo unspecified)	–	·	–	–	·
Cc1cc(N(C)N)nc(NC(=O)NS(=O)(=O)c2ccccc2Cl)n1	–	–	–	–	–
COCCN(C(=O)CCSc1ccc(F)cc1)c1c(N)n(Cc2ccccc2)c(=O)[nH]c1=O	–	–	–	–	–
N#Cc1c(-c2ccco2)cc(-c2ccccn2)nc1N	88.0	–	–	–	–
CC(OC(=O)Cc1n[nH]c(=O)c2ccccc12)C(=O)Nc1ccccc1[N+](=O)[O-] (stereo unspecified)	72.5	–	–	–	–
COc1ccc2nc3cc(Cl)ccc3c(Nc3cc(CN4CCCC4)c(O)c(CN4CCCC4)c3)c2n1	50.5	·	–	–	·
O=C(COC(=O)/C=C/c1cccc(C(F)(F)F)c1)Nc1cccc(S(=O)(=O)NC2=NCCC2)c1	–	–	–	–	–
COC(=O)c1ccc(-c2n[nH]c(=O)c3ccccc23)cc1	–	–	–	–	–
O=C(O)c1ccc(-n2cncn2)c([N+](=O)[O-])c1	–	–	–	–	–
Cc1ccc(CSCC(=O)N2CCCC2)cc1	–	–	–	–	–
O=C(CSc1nc2ccccc2o1)N/N=C/c1ccc(O)c(O)c1	67	–	–	–	–
O=C(NNC(=O)c1ccccc1OCc1ccccc1Cl)c1csc(N2CCOCC2)n1	52.0	–	–	–	–
O=CNc1cc(-c2ccccc2)cn2c(-c3ccc(F)c(Cl)c3)cnc12	–	·	–	–	·
C=CCn1c(SCC(=O)c2ccc(O)c(O)c2)nnc1-c1ccc(C)cc1	61.7	–	–	–	–
COC(=O)/C=C/c1ccc(OC(=O)OC)c(OC(=O)OC)c1	62	–	–	–	–
COc1ccc(-n2nnnc2SCC(=O)c2ccc(O)c(O)c2)cc1	59.8	–	–	–	–
COc1ccccc1C(=O)Nc1cccc(C(=O)c2ccccc2)c1	–	–	–	–	–
COc1ccc(S(=O)Cc2ccc(C(=O)NC3CC3)o2)cc1 (stereo unspecified)	–	–	–	–	–
Cc1cc(C)n2nc(SCC(=O)N(C)c3c(N)n(Cc4ccccc4)c(=O)[nH]c3=O)nc2n1	–	–	–	–	–
C[C@@]12C(=O)OC(=O)[C@]1(C)C1CCC2O1	67	–	–	–	–
CCc1ccc(S(=O)(=O)NC(=S)NC2CCCCC2)cc1	–	–	–	–	–
CCCC(=O)NC(C)c1nc2ccccc2n1CC (stereo unspecified)	–	–	–	–	–
CC(/C=C1\SC(=S)N(CCC(=O)Nc2nc(C)cs2)C1=O)=C\c1ccccc1	–	–	–	–	–
Cc1[nH][nH]c(=O)c1C(c1c(C)[nH][nH]c1=O)c1cn(Cc2ccc(F)cc2)c2ccccc12	–	–	–	–	–
O=c1[nH]c(C2CCCN(S(=O)(=O)c3ccccc3)C2)nc2c1nnn2Cc1ccccc1 (stereo unspecified)	–	–	–	–	–
CS(=O)(=O)c1ccc(-c2cnc3c(NC=O)cc(-c4ccsc4)cn23)cc1	81.2	·	–	–	·
